The values below come from ChEMBL document CHEMBL1128301, “Cephalosporin derivatives of doxorubicin as prodrugs for activation by monoclonal antibody-beta-lactamase conjugates” (J Med Chem, 1995).

SMILES strings stand for the structures.

The target of experiment [1] is Beta-lactamase (Enterobacter cloacae) (UniProt P05364). The experiment can be described thus: The kinetic constant(kcat) value as spectrophotometrically by using Enterobacter cloacae P99 beta-lactamase (ECIbL) enzyme as catalyst. The essentials:
(§1)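 Spectrophotometric hydrolysis at 23 °C in PBS with 12.5 μg/mL BSA. EClbL was used at 0.1 μg/mL; BCbL and ECbL at 1.0 μg/mL. […] Initial velocities were linear over 1 min.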

In experiment [2] the target is Beta-lactamase TEM (Escherichia coli) (UniProt P62593). As to the kind of experiment: The kinetic constant(kcat) value as spectrophotometrically by using Escherichia coli TEM-1 beta-lactamase (ECbL) enzyme as catalyst. An outline of the steps:
as §1

For experiment [3], the target named is T1, Metallo-beta-lactamase type 2 (Bacillus cereus) (UniProt P14488).
T1 sequence (whole entry): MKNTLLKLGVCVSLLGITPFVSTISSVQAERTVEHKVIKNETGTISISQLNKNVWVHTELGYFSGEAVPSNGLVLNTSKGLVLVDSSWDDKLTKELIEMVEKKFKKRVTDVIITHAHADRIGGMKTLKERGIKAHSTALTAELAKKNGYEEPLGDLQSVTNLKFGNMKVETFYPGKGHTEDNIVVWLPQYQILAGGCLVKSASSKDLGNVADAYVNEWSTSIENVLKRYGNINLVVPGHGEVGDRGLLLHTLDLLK
The experiment can be described thus: The kinetic constant(kcat) value as spectrophotometrically by using Bacillus cereus beta-lactamase (BCbL) enzyme as catalyst. The essentials:
as §1

Sequence of Beta-lactamase TEM (Escherichia coli) (P62593 whole entry): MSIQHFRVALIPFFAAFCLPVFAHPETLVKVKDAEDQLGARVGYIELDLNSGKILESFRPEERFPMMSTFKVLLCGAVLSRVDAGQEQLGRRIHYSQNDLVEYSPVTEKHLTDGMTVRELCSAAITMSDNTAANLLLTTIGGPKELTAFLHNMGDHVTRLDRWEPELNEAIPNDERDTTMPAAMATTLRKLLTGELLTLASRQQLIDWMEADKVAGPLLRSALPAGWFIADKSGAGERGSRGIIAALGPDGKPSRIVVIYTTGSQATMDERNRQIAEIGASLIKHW
Sequence of Beta-lactamase (Enterobacter cloacae) (P05364 21-381 limits assumed): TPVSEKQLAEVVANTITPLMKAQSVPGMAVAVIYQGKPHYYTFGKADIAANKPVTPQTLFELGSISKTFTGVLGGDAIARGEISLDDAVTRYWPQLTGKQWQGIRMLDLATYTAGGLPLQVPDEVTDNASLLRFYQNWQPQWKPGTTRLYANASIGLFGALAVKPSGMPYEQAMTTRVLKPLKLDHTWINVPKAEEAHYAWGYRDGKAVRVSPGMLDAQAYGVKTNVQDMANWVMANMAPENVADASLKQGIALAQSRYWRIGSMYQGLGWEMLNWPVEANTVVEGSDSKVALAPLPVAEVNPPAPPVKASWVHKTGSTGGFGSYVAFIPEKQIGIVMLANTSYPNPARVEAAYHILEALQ

Consider `COc1cccc2c1C(=O)c1c(O)c3c(c(O)c1C2=O)C[C@@](O)(C(=O)CO)C[C@@H]3OC1CC(NC(=O)OCC2=C(C(=O)O)N3C(=O)[C@@H](NC(=O)CCCC(=O)O)[C@H]3SC2)C(O)C(C)O1` (stereo partly drawn), for which the k cat in experiment [1] was 210 s⁻¹; in experiment [2] it was 2.8 s⁻¹; in experiment [3], 6.6 s⁻¹.
